Results as given in ChEMBL document CHEMBL1944511, “Bakuchiol derivatives as novel and potent cytotoxic agents: a report” (Eur J Med Chem, 2012).

What was measured:
[1] = system: DU-145; assay: Cytotoxicity against human DU145 cells after 48 hrs by sulpharhodamine B assay; format: functional, cell-based; conditions: DU-145, 48 h
In short: (§1)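 Cells were grown in RPMI-1640/MEM with 10% FCS and penicillin/streptomycin at 37 °C under 5% CO2, then seeded and left to adhere overnight. Analogs in DMSO (vehicle <0.2%) were added at several concentrations for 48 h. Cells were fixed with cold 50% TCA, stained with 0.4% SRB in 1% acetic acid, solubilised in 10 mM Tris, and read at OD 570/620 nm. IC50 came from non-linear regression.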

[2] = system: PC-3; assay: Growth inhibition of human PC3 cells at 20 uM after 48 hrs by sulpharhodamine B assay; format: functional; conditions: PC-3, 48 h, read-out: GI
In short: (§2)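 This is the SRB protein-stain assay on adherent cells in RPMI-1640/MEM with 10% FCS. Each compound in DMSO (vehicle <0.2%) was applied at a single fixed concentration for 48 h. Cells were fixed with TCA and stained with SRB, and the dye was solubilised in Tris and read at 570/620 nm. Percent growth inhibition is relative to vehicle-treated controls, reported as mean ± SD of three experiments run in triplicate.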

[3] = system: OVCAR-5; assay: Growth inhibition of human OVCAR5 cells at 30 uM after 48 hrs by sulpharhodamine B assay; format: functional; conditions: OVCAR-5, 48 h, read-out: GI; in short: as §2
[4] = system: HEp-2; assay: Growth inhibition of human Hep2 cells at 30 uM after 48 hrs by sulpharhodamine B assay; format: functional; conditions: HEp-2, 48 h, read-out: GI; in short: as §2
[5] = system: THP-1; assay: Growth inhibition of human THP1 cells at 30 uM after 48 hrs by sulpharhodamine B assay; format: functional; conditions: THP-1, 48 h, read-out: GI
In short: (§3)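 Cells grown in RPMI-1640/MEM with 10% FCS, penicillin/streptomycin, 37 °C, 5% CO2. Seeded in 96-well plates, allowed to adhere overnight, then exposed 48 h to analogs in DMSO (vehicle <0.2% in controls). TCA-fixed, stained with 0.4% SRB in 1% acetic acid, dye solubilized in 10 mM Tris base, OD 570 nm (ref 620 nm). Mean ± SD of three experiments run in triplicate.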

[6] = system: HL-60; assay: Induction of apoptosis in human HL60 cells assessed as loss of mitochondrial membrane potential at 30 uM after 24 hrs by rodamine-123 staining-based flow cytometric analysis; format: functional
[7] = system: HEp-2; assay: Growth inhibition of human Hep2 cells at 20 uM after 48 hrs by sulpharhodamine B assay; format: functional; conditions: HEp-2, 48 h, read-out: GI; in short: as §2
[8] = system: PC-3; assay: Cytotoxicity against human PC3 cells after 48 hrs by sulpharhodamine B assay; format: functional, cell-based; conditions: PC-3, 48 h; in short: as §1
[9] = system: IMR-32; assay: Growth inhibition of human IMR32 cells at 20 uM after 48 hrs by sulpharhodamine B assay; format: functional; conditions: IMR-32, 48 h, read-out: GI; in short: as §2
[10] = system: HL-60; assay: Induction of apoptosis in human HL60 cells assessed as loss of mitochondrial membrane potential at 1 uM after 24 hrs by rodamine-123 staining-based flow cytometric analysis (reference value: 6%); format: functional
[11] = system: SF-295; assay: Cytotoxicity against human SF295 cells after 48 hrs by sulpharhodamine B assay; format: functional, cell-based; conditions: SF-295, 48 h; in short: as §1
[12] = system: HEp-2; assay: Growth inhibition of human Hep2 cells at 5 uM after 48 hrs by sulpharhodamine B assay; format: functional; conditions: HEp-2, 48 h, read-out: GI; in short: as §2
[13] = system: IMR-32; assay: Growth inhibition of human IMR32 cells at 10 uM after 48 hrs by sulpharhodamine B assay; format: functional; conditions: IMR-32, 48 h, read-out: GI; in short: as §2
[14] = system: A549; assay: Growth inhibition of human A549 cells at 20 uM after 48 hrs by sulpharhodamine B assay; format: functional; conditions: A549, 48 h, read-out: GI; in short: as §2
[15] = system: HL-60; assay: Cytotoxicity against human HL60 cells after 48 hrs by MTT assay; format: functional, cell-based; conditions: for IC50: HL-60, 48 h
In short: (§4)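 Exponentially growing HL-60 cells (1.5×10^4 per well) in 96-well plates were exposed to a range of compound concentrations in DMSO, with vehicle-only controls. MTT (2.5 mg/mL stock) was added for 3–4 h at 37 °C, and formazan was dissolved in DMSO and read at OD 570/620 nm. […] Data are mean ± SD of n = 6 wells from two experiments.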

[16] = system: HL-60; assay: Induction of apoptosis in human HL60 cells assessed as loss of mitochondrial membrane potential at 10 uM after 24 hrs by rodamine-123 staining-based flow cytometric analysis (reference value: 6%); format: functional
[17] = system: MCF7; assay: Growth inhibition of human MCF7 cells at 10 uM after 48 hrs by sulpharhodamine B assay; format: functional; conditions: MCF7, 48 h, read-out: GI; in short: as §2
[18] = system: IMR-32; assay: Growth inhibition of human IMR32 cells at 50 uM after 48 hrs by sulpharhodamine B assay; format: functional; conditions: IMR-32, 48 h, read-out: GI; in short: as §2
[19] = system: HCT-15; assay: Growth inhibition of human HCT15 cells at 20 uM after 48 hrs by sulpharhodamine B assay; format: functional; conditions: HCT-15, 48 h, read-out: GI; in short: as §2
[20] = system: HL-60; assay: Cytotoxicity against human HL60 cells by MTT assay; format: functional, cell-based; conditions: TDE = time-dependent effect; in short: as §4
[21] = system: A549; assay: Growth inhibition of human A549 cells at 10 uM after 48 hrs by sulpharhodamine B assay; format: functional; conditions: A549, 48 h, read-out: GI; in short: as §2
[22] = system: A549; assay: Growth inhibition of human A549 cells at 50 uM after 48 hrs by sulpharhodamine B assay; format: functional; conditions: A549, 48 h, read-out: GI; in short: as §2
[23] = system: MCF7; assay: Growth inhibition of human MCF7 cells at 30 uM after 48 hrs by sulpharhodamine B assay; format: functional; conditions: MCF7, 48 h, read-out: GI; in short: as §2
[24] = system: MCF7; assay: Growth inhibition of human MCF7 cells at 5 uM after 48 hrs by sulpharhodamine B assay; format: functional; conditions: MCF7, 48 h, read-out: GI; in short: as §2
[25] = system: PC-3; assay: Growth inhibition of human PC3 cells at 10 uM after 48 hrs by sulpharhodamine B assay; format: functional; conditions: PC-3, 48 h, read-out: GI; in short: as §2
[26] = system: DU-145; assay: Growth inhibition of human DU145 cells at 20 uM after 48 hrs by sulpharhodamine B assay; format: functional; conditions: DU-145, 48 h, read-out: GI; in short: as §2
[27] = system: HL-60; assay: Cytotoxicity against human HL60 cells after 48 hrs by sulpharhodamine B assay; format: functional, cell-based; conditions: HL-60, 48 h, in the assay text read “MTT assay” for “sulpharhodamine B assay”
[28] = system: HL-60; assay: Induction of apoptosis in human HL60 cells assessed as increase in […] sub-G0 fraction at 30 uM by propidium iodide staining-based flow cytometric analysis (reference value: 6%); format: functional
[29] = system: HL-60; assay: Induction of apoptosis in human HL60 cells assessed as increase in […] sub-G0 fraction at 5 uM by propidium iodide staining-based flow cytometric analysis (reference value: 6%); format: functional
[30] = system: HeLa; assay: Growth inhibition of human HeLa cells at 50 uM after 48 hrs by sulpharhodamine B assay; format: functional; conditions: read-out: GI; in short: as §2
[31] = system: HCT-15; assay: Cytotoxicity against human HCT15 cells after 48 hrs by sulpharhodamine B assay; format: functional, cell-based; conditions: HCT-15, 48 h; in short: as §1
[32] = system: MCF7; assay: Growth inhibition of human MCF7 cells at 20 uM after 48 hrs by sulpharhodamine B assay; format: functional; conditions: MCF7, 48 h, read-out: GI; in short: as §2
[33] = system: HEp-2; assay: Growth inhibition of human Hep2 cells at 10 uM after 48 hrs by sulpharhodamine B assay; format: functional; conditions: HEp-2, 48 h, read-out: GI; in short: as §2
[34] = system: HL-60; assay: Induction of apoptosis in human HL60 cells assessed as loss of mitochondrial membrane potential at 5 uM after 24 hrs by rodamine-123 staining-based flow cytometric analysis (reference value: 6%); format: functional
[35] = system: PC-3; assay: Growth inhibition of human PC3 cells at 5 uM after 48 hrs by sulpharhodamine B assay; format: functional; conditions: PC-3, 48 h, read-out: GI; in short: as §3
[36] = system: HCT-15; assay: Growth inhibition of human HCT15 cells at 5 uM after 48 hrs by sulpharhodamine B assay; format: functional; conditions: HCT-15, 48 h, read-out: GI; in short: as §2

SMILES | IC50 [1] [µM] | inhibition of growth at 20 µM [2] [%] | inhibition of growth at 30 µM [3] [%] | inhibition of growth at 30 µM [4] [%] | inhibition of growth at 30 µM [5] [%] | Activity [6] [%] | inhibition of growth at 20 µM [7] [%] | IC50 [8] [µM] | inhibition of growth at 20 µM [9] [%] | Activity [10] [%] | IC50 [11] [µM] | inhibition of growth at 5 µM [12] [%] | inhibition of growth at 10 µM [13] [%] | inhibition of growth at 20 µM [14] [%] | Activity [15] | IC50 [15] [µM] | Activity [16] [%] | inhibition of growth at 10 µM [17] [%] | inhibition of growth at 50 µM [18] [%] | inhibition of growth at 20 µM [19] [%] | also measured
COc1ccc(/C=C/[C@](C)(/C=C/c2ccc(O)cc2)CCC=C(C)C)cc1 | 11 | 58 | 50 | 45 | 60 | 55.4 | 58 | 15 | 40 | 14.4 | 22 | 23 | 32 | 69 | Dose-dependent effect | 2 | 46.4 | 37 | 69 | 61 | Activity [20]: tde; inhibition of growth at 10 µM [21]: 47%; inhibition of growth at 50 µM [22]: 70%; inhibition of growth at 30 µM [23]: 52%; inhibition of growth at 5 µM [24]: 24%; inhibition of growth at 10 µM [25]: 41%; inhibition of growth at 20 µM [26]: 73%; IC50 [27]: 2 µM; Activity [28]: 66%; Activity [29]: 8%; inhibition of growth at 50 µM [30]: 78%; IC50 [31]: 13 µM; inhibition of growth at 20 µM [32]: 50%; inhibition of growth at 10 µM [33]: 46%; Activity [34]: 20.6%; inhibition of growth at 5 µM [35]: 23%; inhibition of growth at 5 µM [36]: 28%
CC1C(C(C)(C)O)CCC1(C)/C=C/c1ccc(O)cc1 (centres undefined) | 14 | 57 | 55 | 53 | 68 | 54 | 50 | 19 | 62 | 12.4 | 23 | 17 | 50 | 53 | Dose-dependent effect | 1.8 | 31.7 | 32 | 85 | 63 | Activity [20]: tde; inhibition of growth at 10 µM [21]: 40%; inhibition of growth at 50 µM [22]: 76%; inhibition of growth at 30 µM [23]: 58%; inhibition of growth at 5 µM [24]: 27%; inhibition of growth at 10 µM [25]: 35%; inhibition of growth at 20 µM [26]: 54%; IC50 [27]: 1.8 µM; Activity [28]: 68%; Activity [29]: 12%; inhibition of growth at 50 µM [30]: 68%; IC50 [31]: 13 µM; inhibition of growth at 20 µM [32]: 50%; inhibition of growth at 10 µM [33]: 34%; Activity [34]: 17.9%; inhibition of growth at 5 µM [35]: 24%; inhibition of growth at 5 µM [36]: 29%
